Measured values gathered from unrelated publications.
Protocols differ between the studies behind these lines. In brackets after ≈: the same amount, converted by molar mass.

| Compound | target or system | test | test system | setting | endpoint | result |
| --- | --- | --- | --- | --- | --- | --- |
| O=C(Nc1ncc([N+](=O)[O-])s1)c1cccnc1 | Chikungunya virus | viral replication, luciferase | BHK-21 | 16 h | IC50 | > 100 µM |
| COc1c(N2CCNC(C)C2)c(F)cc2c(=O)c(C(=O)O)cn(C3CC3)c12 (stereo not drawn) | Haemophilus influenzae | microbial growth | – | – | MIC | > 4 µg/mL |
| Cc1cc(C(C)(C)C)c(O)c(C(C)(C)C)c1 | – | DPPH scavenging, absorbance | – | 30 min | IC50 | 308 µM |
| Cc1ccc(C2CC2C(=O)NC(C(N)=O)c2ccccc2)cc1C (stereo not drawn) | Chikungunya virus | viral replication, luciferase | BHK-21 | 16 h | IC50 | > 100 µM |
| O=C1O[C@H]([C@@H](O)CO)C(O)=C1O | – | DPPH scavenging | – | – | IC50 | 10.2 µM |
| O=C(NCc1ccc(Cl)cc1)C1CC1c1ccccc1 (stereo not drawn) | Chikungunya virus | viral replication, luciferase | BHK-21 | 16 h | IC50 | > 100 µM |
| C[C@]12CCC(=O)C(O)=C1CC[C@@H]1[C@@H]2CC[C@]2(C)C(=O)CC[C@@H]12 | FaDu | cell growth or viability | – | 72 h | IC50 | > 20 µM |
| O=c1c(O)c(-c2ccc(O[C@@H]3O[C@H](CO)[C@@H](O)[C@H](O)[C@H]3O)c(O)c2)oc2cc(O)cc(O)c12 | – | DPPH scavenging, absorbance | – | – | IC50 | 28.5 µg/mL |
| CO/N=C1\CN(c2nc3c(cc2F)c(=O)c(C(=O)O)cn3C2CC2)CC1CN (stereo not drawn) | Haemophilus influenzae | microbial growth | – | – | MIC | 2 µg/mL (≈ 5.14 µM) |
| CC(Cc1ccc(O)cc1)NCC(O)c1cc(O)cc(O)c1 (stereo not drawn) | THP-1 | TNF-α release, inhibitor | – | 17 h, LPS-stimulated | IC50 | 0.12 µM |
| O=C(Nc1ncc([N+](=O)[O-])s1)c1cc(Cl)ccc1Cl | Chikungunya virus | viral replication, luciferase | BHK-21 | 16 h | IC50 | 8.3 µM |
| COc1c(N2C[C@@H]3CCCN[C@@H]3C2)c(F)cc2c(=O)c(C(=O)O)cn(C3CC3)c12 | Haemophilus influenzae | microbial growth | – | – | MIC | > 4 µg/mL |
